# Data taken from ChEMBL document CHEMBL1153366, “Synthesis, discovery and preliminary SAR study of benzofuran derivatives as angiogenesis inhibitors” (Bioorg Med Chem Lett, 2009).
# Assays:
# Assay type in all cases: functional, cell-based; call rule not given here
# HUVEC = experiment: Antiproliferative activity against HUVEC after 96 hrs by MTT method; conditions: Homo sapiens
# How it was run: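 HUVECs seeded at 1000 cells/well in 96-well plates and left to attach 20 h. Compound added in 0.1% DMSO at several concentrations, with a carrier-only control. Each concentration run in triplicate. After 96 h exposure, viability was read by MTT and expressed relative to control. IC50 was derived from viability versus concentration.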
# A549 = experiment: Antiproliferative activity against human A549 cells after 96 hrs by MTT method
# How it was run: (§1)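 Cancer cells seeded at 1500 cells/well in 96-well plates and allowed 20 h to attach. They were then exposed to compound in 0.1% DMSO over a range of concentrations, with an equal volume of carrier as control, in triplicate. After 96 h, MTT was used to give relative viability. IC50 came from the viability versus concentration relationship.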
# Bel-7402 = experiment: Antiproliferative activity against human Bel7402 cells after 96 hrs by MTT method; how it was run: as §1
# MCF7 = experiment: Antiproliferative activity against human MCF7 cells after 96 hrs by MTT method; how it was run: as §1
SMILES,IC50 (HUVEC),IC50 (A549),IC50 (Bel-7402),IC50 (MCF7)
CCOC(=O)/C=C/c1c(C(=O)OCC)oc2ccc(O)cc12,32.6 µM,Not Active,Not Active,Not Active
CCOC(=O)/C=C/c1oc2ccc(O)cc2c1C,> 50 µM,Not Active,Not Active,Not Active
CCOC(=O)/C=C/c1c(C)oc2ccc(O)cc12,27.6 µM,Not Active,Not Active,Not Active
CCOC(=O)/C=C/c1oc2ccc(O)cc2c1C(=O)OCC,4.3 µM,Not Active,Not Active,Not Active
